Only some compounds are listed: those with a hit (about 2.6% of all), similar ones and a draw of the others.
MEKK2mut PB1 HTS – MEK5 binding signal on mutant MEKK2 PB1, primary screen, biochemical, multiplex bead flow cytometry, Alexa488-MEK5. actives 0.35% (n = 290,000). AID 1530, 2009. Alexa488-MEK5 binding to MEKK2 mutant. percent response, % at 10 µM; in the data active = percent response above about 24%, passing the limit was not always enough
MEKK2wt PB1 HTS – modulators of MEK5 binding to wildtype MEKK2, primary screen, biochemical, multiplex bead flow cytometry, Alexa488-MEK5; Alexa488-MEK5 binding to MEKK2 WT; actives lie on both sides; binding response (% of control), % at 10 µM; actives 1.1% (n = 290,000); AID 1531, 2009; in the data active = binding response below about 67% or above about 130%
MEKK3 PB1 HTS – modulators of MEKK3-MEK5 PB1 binding, primary screen, biochemical, wildtype MEKK3, multiplex bead flow cytometry, Alexa488-MEK5 | Mitogen-activated protein kinase kinase kinase 3 (Homo sapiens), Q99759 | bead-based flow cytometry, Alexa488-MEK5 binding to MEKK3; actives lie on both sides; 0 = blocked by unlabeled MEK5, 100 = vehicle | binding response (% of control), % at 10 µM | actives 1.4% (n = 290,000);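 active = binding response more than 3 SD above or below the average of its plate-row segment, actives on both sides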;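 note: Alexa488 bead fluorescence after subtracting the streptavidin-only scavenger bead signal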
Target sequence (Q99759 whole entry, looked up): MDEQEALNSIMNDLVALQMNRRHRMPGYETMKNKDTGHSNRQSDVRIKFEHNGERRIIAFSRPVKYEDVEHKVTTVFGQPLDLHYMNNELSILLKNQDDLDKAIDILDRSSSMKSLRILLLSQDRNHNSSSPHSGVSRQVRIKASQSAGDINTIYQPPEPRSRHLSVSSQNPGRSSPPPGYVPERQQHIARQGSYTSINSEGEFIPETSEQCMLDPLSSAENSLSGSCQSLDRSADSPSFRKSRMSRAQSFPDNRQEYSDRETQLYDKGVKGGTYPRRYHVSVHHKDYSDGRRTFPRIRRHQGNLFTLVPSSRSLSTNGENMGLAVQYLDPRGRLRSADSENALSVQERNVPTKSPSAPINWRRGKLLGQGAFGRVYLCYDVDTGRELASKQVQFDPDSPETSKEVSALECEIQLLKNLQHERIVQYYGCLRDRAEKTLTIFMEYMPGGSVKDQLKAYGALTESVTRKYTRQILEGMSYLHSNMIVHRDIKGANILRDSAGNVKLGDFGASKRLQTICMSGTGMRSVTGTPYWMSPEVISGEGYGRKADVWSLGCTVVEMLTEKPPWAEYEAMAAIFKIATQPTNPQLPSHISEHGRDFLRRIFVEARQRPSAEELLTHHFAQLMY
Lipid droplet – inhibitors of hepatocyte lipid droplet formation, primary screen, imaging, high-throughput imaging, BODIPY stain; AML12 mouse hepatocytes, oleate lipid droplets; inhibition, % at 6.5 µM; actives 0.4% (n = 240,000);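 active = lipid droplet intensity inhibited by at least 50%, with more than 500 cells counted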
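Test system: AML12 hepatocytes (mouse); reagent: oleate loading, 100 µM; dosing: one dose, 6.5 µM compound; incubation: overnight exposure; signal: fluorescence imaging, 20x objective, two fields per well; read-out basis: % inhibition of corrected integrated BODIPY droplet signal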
MEKK2wt confirm – modulators of MEK5 binding to wildtype MEKK2, confirmation, biochemical, single concentration, multiplex bead flow cytometry; shares compounds with MEKK3 PB1 HTS; Alexa488-MEK5 binding to MEKK2 WT; actives lie on both sides; binding response (% of control), % at 10 µM; actives 2.4% (n = 5,900); AID 1892, 2009; in the data active = binding response below about 16% or above about 210%; inactive = in between
MEKK2mut confirm – mutant MEKK2 PB1-MEK5 binding signal retest – biochemical, single concentration, multiplex bead flow cytometry, confirmation; percent response, % at 10 µM; actives 2% (n = 5,900); Alexa488-MEK5 binding to MEKK2 mutant; shares compounds with MEKK3 PB1 HTS; in the data active = percent response mostly above about 71%, no sharp cut-off; inactive = mostly below about 38%;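 note: higher means compound restores mutant binding toward wildtype level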
MEKK3-MEK5 inh – MEKK3 wild-type PB1 binding to MEK5, inhibitors, confirmation, biochemical, bead multiplex flow cytometry, single concentration, wildtype | binding response (% of control), % at 10 µM | shares compounds with MEKK3 PB1 HTS | Alexa488-MEK5 binding to MEKK3; active compounds read low | actives 1.8% (n = 5,900);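 active = binding response below 72% of control, or above a set upper limit, though filed actives all read lower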;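 note: lower values mean stronger disruption of MEK5 binding to MEKK3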
Large screens that a line does not name were inactive (follow-up assays come after a bar, where shown); [ ] = another dose, or the depositor's remark.

CN(C)c1nc(N/N=C/c2ccccc2O)nc(Nc2ccc(F)cc2)n1	MEKK2wt PB1 HTS 140.0 | MEKK2wt confirm inactive | MEKK2mut confirm inactive | MEKK3-MEK5 inh inactive
CN1C(=O)CSC1=NC12CC3CC(CC(C3)C1)C2	MEKK2wt PB1 HTS 30.0[inhibitor], MEKK3 PB1 HTS 20.0[inhibitor] | MEKK2wt confirm inactive | MEKK2mut confirm inactive | MEKK3-MEK5 inh inactive
COC(=O)Nc1nn(Cc2ccccc2F)cc1Br	MEKK3 PB1 HTS 74[inhibitor] | MEKK2wt confirm inactive | MEKK2mut confirm inactive | MEKK3-MEK5 inh inactive
COCCN(C(=S)Nc1ccc(OC)cc1)C1CCN(C(C)C)CC1	MEKK3 PB1 HTS 134 | MEKK2wt confirm inactive | MEKK2mut confirm inactive | MEKK3-MEK5 inh inactive
Cc1ccc2nc(N(CCCN(C)C)C(=O)COc3ccc(Cl)cc3)sc2c1	MEKK2wt PB1 HTS 180 | MEKK2wt confirm inactive | MEKK2mut confirm inactive | MEKK3-MEK5 inh inactive
CCc1ccccc1NC(=O)C1CCCN1C(=O)Nc1ccc(C)cc1 (stereo not drawn)	none
Cc1cc(C)c(NC(=O)C2CCCN2CCOC(=O)c2cccc([N+](=O)[O-])c2)c(C)c1 (stereo not drawn)	none
O=C(Nc1cccc(C(F)(F)F)c1)C1CCN(S(=O)(=O)c2cccnc2)CC1	none
O=C(CSc1n[nH]c(-c2ccncc2)n1)Nc1ccccc1C(F)(F)F	none
COc1ccc2nc(/C(C#N)=C\c3ccc(Oc4ccc([N+](=O)[O-])cn4)cc3)[nH]c2c1	none
CN(C)CCCN(C(=O)c1ccc(S(=O)(=O)N2CCCC2)cc1)c1nc2ccc(Br)cc2s1	MEKK2mut PB1 HTS 30, MEKK2wt PB1 HTS 181 | MEKK2wt confirm 234 | MEKK2mut confirm 112 | MEKK3-MEK5 inh inactive
O=C(CCSCc1ccccc1Cl)NC1CCCC1	MEKK2wt PB1 HTS 2.0[inhibitor], MEKK3 PB1 HTS 2.0[inhibitor] | MEKK2wt confirm inactive | MEKK2mut confirm inactive | MEKK3-MEK5 inh inactive
Cc1c(C(=O)N2CCOCC2)sc(NC(=O)c2ccccc2F)c1C#N	none
O=C(COc1cccc(NC(=O)c2cccs2)c1)c1ccc(F)cc1	MEKK3 PB1 HTS 138 | MEKK2wt confirm inactive | MEKK2mut confirm inactive | MEKK3-MEK5 inh inactive
CCOc1ccc(CCNC(=O)CCc2nc(-c3ccc(C)cc3)no2)cc1OCC	none (no result: Lipid droplet)
O=C(COc1ccc(Cl)cc1Cl)NN1C(=O)C2C3C=CC(C3)C2C1=O (stereo not drawn)	none
O=Nc1c(O)[nH]c2c(F)cccc12	none
COc1ccc(S(=O)(=O)N2CCC(n3cnc4ccccc43)CC2)cc1	none
O=C(Nc1ccccc1)N(C1=NCCCCS1)c1ccccc1	none
Cc1cc(-c2ccccc2)nc(=O)[nH]1	MEKK3 PB1 HTS 130.0 (no result: Lipid droplet) | MEKK2wt confirm inactive | MEKK2mut confirm inactive | MEKK3-MEK5 inh inactive
O=C(NCC(=O)N1CCN(c2ccccc2)CC1)c1cccs1	none
Cc1ccc(NC(=S)N(CCN2CCCCC2)Cc2ccco2)cc1	none
COc1ccc(COc2cc(-c3cccc(OC)c3)nc3ccc(NC(=O)c4ccc(N(C)C)cc4)cc23)cc1	none
Cc1nc(C(=O)NC(C)C)nn1-c1cc(Cl)cc(Cl)c1	none
CCNC(=S)N1CCC(NC(=O)C2CCCCC2)CC1	none (no result: Lipid droplet)
COc1ccc(NC(=O)CSc2ccc3c4c(cccc24)C(=O)c2ccccc2-3)cc1	MEKK2wt PB1 HTS 56[inhibitor] (no result: Lipid droplet) | MEKK2wt confirm inactive | MEKK2mut confirm inactive | MEKK3-MEK5 inh inactive
CCN1C(=O)C(CC(=O)Nc2ccc(F)cc2)N(CCCN2CCN(c3ccc(F)cc3)CC2)C1=S (stereo not drawn)	MEKK2wt PB1 HTS 143 | MEKK2wt confirm inactive | MEKK2mut confirm inactive | MEKK3-MEK5 inh inactive
COc1ccc(/C=N/NC(=O)CCn2c3ccccc3c3ccccc32)cc1OC	none
COc1cc(/C=N/NC(=O)c2cc3ccccc3cc2O)ccc1OCCN1CCCCC1	MEKK2wt PB1 HTS 229 | MEKK2wt confirm 207 | MEKK2mut confirm 82 | MEKK3-MEK5 inh inactive
Cc1cc(-c2csc(N)n2)c(C)n1CCc1ccccc1	MEKK2wt PB1 HTS 56.0[inhibitor] | MEKK2wt confirm inactive | MEKK2mut confirm inactive | MEKK3-MEK5 inh inactive
COc1cc(CNc2cccc3[nH]c(C(F)(F)F)nc23)cc(OC)c1	MEKK2mut PB1 HTS 24, MEKK2wt PB1 HTS 149 | MEKK2wt confirm inactive | MEKK2mut confirm inactive | MEKK3-MEK5 inh inactive
Cc1ccc2c(CC(=O)OCc3csc(C)n3)coc2c1	MEKK2wt PB1 HTS 3.0[inhibitor], MEKK3 PB1 HTS 3.0[inhibitor] | MEKK2wt confirm inactive | MEKK2mut confirm inactive | MEKK3-MEK5 inh inactive
CCCCCCOc1ccc(/C(C)=N/NC2=NCCN2)cc1[N+](=O)[O-]	MEKK2wt PB1 HTS 203.0 | MEKK2wt confirm 226.0 | MEKK2mut confirm inactive | MEKK3-MEK5 inh inactive
N#CC1=C(N)NC(SCc2ccc(F)cc2)=C(C#N)C12CCCCC2	MEKK3 PB1 HTS 82[inhibitor] | MEKK2wt confirm inactive | MEKK2mut confirm inactive | MEKK3-MEK5 inh inactive

Screens (PubChem BioAssay)
